13 compounds from ChEMBL document CHEMBL4043120 (Bioorg Med Chem, 2017) can be followed below.

For experiment [1], the target named is Protein arginine N-methyltransferase 1 (Homo sapiens) (UniProt Q99873). The experiment can be described thus: Inhibition of PRMT1 (unknown origin) at 400 uM preincubated for 5 mins followed by SAM and H4 (1 to 25 residues) peptide addition measured after 1 hr by HTRF assay relative to control.
Experiment [2] addresses T1, Histone-lysine N-methyltransferase EHMT2 (Homo sapiens) (UniProt Q96KQ7).
T1 sequence (whole entry): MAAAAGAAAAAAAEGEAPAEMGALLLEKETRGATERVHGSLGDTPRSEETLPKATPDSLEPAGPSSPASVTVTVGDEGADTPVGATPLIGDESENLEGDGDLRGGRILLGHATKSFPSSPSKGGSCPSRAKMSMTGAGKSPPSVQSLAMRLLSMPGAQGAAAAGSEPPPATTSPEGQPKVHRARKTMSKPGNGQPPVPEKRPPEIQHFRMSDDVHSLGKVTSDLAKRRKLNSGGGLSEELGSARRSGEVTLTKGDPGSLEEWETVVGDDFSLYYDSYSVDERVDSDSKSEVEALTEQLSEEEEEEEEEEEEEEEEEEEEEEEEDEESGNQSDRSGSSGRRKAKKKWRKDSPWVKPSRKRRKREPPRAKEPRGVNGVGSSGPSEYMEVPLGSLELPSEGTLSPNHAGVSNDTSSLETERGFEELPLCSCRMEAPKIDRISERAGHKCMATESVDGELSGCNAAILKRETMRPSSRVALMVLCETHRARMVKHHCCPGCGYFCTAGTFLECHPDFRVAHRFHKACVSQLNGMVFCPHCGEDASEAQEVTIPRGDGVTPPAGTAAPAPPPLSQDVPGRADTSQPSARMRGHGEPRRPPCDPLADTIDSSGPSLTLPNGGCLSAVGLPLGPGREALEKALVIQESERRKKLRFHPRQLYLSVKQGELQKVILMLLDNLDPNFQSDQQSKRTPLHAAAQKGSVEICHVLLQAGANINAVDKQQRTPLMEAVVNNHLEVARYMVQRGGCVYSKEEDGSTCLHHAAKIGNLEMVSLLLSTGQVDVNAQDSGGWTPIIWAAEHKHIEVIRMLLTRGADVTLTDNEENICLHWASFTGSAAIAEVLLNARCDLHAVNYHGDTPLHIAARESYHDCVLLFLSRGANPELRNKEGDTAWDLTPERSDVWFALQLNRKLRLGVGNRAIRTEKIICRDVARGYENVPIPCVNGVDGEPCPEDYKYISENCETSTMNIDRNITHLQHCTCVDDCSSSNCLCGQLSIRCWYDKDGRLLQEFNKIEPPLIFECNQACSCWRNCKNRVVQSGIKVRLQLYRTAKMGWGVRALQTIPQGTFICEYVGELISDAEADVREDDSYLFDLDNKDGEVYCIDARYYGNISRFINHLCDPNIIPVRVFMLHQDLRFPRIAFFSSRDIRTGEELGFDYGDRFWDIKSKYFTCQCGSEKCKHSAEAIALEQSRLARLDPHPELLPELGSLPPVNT
The experiment can be described thus: Inhibition of EHMT2 (unknown origin) at 400 uM preincubated for 15 mins followed by SAM and biotinylated H3K9 peptide addition measured after 30 mins by TR-FRET assay relative to control. An outline of the steps:
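Single-point EHMT2 screen at 400 μM, 1% DMSO. Final 0.6 nM EHMT2, 0.5 µM biotinylated H3(1-21)K9 peptide, 3 µM SAM in 50 mM Tris-HCl pH 9.0, 50 mM NaCl, 1 mM DTT, 0.01% Tween-20. Detection 60 min with final 2 nM Eu-antibody, 50 nM ULight-streptavidin, 0.0001% poly-L-lysine. TR-FRET read at 665/620 nm.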

The target of experiment [3] is T2, Histone-lysine N-methyltransferase EHMT1 (Homo sapiens, UniProt Q9H9B1).
T2 sequence (Q9H9B1 whole entry): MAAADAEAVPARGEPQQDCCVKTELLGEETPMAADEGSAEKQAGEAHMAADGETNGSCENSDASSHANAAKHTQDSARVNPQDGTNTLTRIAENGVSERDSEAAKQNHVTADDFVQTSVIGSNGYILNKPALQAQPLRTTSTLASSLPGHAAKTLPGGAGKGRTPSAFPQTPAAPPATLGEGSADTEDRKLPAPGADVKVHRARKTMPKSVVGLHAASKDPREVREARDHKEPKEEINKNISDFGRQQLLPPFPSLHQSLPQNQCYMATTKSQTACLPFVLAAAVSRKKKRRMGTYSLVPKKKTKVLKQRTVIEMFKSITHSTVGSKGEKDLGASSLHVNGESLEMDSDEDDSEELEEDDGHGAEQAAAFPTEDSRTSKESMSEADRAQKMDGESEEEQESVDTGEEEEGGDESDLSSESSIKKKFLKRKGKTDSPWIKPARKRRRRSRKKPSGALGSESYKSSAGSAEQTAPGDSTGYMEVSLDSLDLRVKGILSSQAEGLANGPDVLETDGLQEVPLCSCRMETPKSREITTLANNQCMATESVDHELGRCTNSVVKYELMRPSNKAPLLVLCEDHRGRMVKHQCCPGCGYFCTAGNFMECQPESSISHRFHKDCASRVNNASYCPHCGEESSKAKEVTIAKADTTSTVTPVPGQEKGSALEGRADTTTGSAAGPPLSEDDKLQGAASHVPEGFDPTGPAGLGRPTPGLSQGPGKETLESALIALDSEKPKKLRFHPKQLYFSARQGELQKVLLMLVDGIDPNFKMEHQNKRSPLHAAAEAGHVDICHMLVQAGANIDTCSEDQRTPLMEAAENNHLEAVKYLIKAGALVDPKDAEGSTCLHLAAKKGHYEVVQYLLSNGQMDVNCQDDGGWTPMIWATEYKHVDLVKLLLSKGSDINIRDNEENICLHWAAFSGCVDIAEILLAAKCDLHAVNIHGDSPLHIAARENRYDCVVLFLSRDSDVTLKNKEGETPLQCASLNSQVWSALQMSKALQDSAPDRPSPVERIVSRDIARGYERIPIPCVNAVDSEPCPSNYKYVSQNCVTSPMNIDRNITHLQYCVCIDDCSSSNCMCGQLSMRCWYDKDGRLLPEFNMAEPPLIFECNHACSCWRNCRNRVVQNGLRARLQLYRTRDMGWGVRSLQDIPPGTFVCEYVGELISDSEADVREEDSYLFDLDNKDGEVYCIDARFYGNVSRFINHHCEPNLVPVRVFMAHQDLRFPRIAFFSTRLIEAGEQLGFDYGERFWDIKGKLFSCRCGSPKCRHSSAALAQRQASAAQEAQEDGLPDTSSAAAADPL
Description: (§1) Inhibition of EHMT1 (unknown origin) preincubated for 5 mins followed by SAM and biotinylated H3K9 peptide addition measured after 120 mins by HTRF assay. The following applies: for pIC50: read-out: IC50. An outline of the steps: (§2)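 Final 0.4 nM enzyme, 150 nM biotinylated H3(1-21)K9 peptide, 6 μM SAM, pH 8.8 Tris buffer, 1% DMSO. Eu-antibody/SA-XL665 HTRF read at 665/620 nm. Mean±SEM of 3-4 independent experiments in triplicate.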

For experiment [4], the target named is T3, Histone-lysine N-methyltransferase EHMT1 (Homo sapiens) (UniProt Q9H9B1).
T3 sequence (whole entry): T2 sequence (Q9H9B1 whole entry)
The description is as §1. Summed up: as §2

Experiment [5] concerns the target T3, Histone-lysine N-methyltransferase EHMT1 (Homo sapiens). The experiment can be described thus: Inhibition of EHMT1 (unknown origin) at 200 uM preincubated for 5 mins followed by SAM and biotinylated H3K9 peptide addition measured after 120 mins by HTRF assay relative to control. An outline of the steps:
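Final EHMT1 0.4 nM, biotinylated unmethylated H3(1-21)K9 peptide 150 nM, SAM 6 μM in 50 mM Tris-HCl pH 8.8, 50 mM NaCl, 1 mM DTT, 0.01% Tween-20; samples at 200 μM, 1% DMSO final. Detection by Eu-antibody plus streptavidin-XL665, 60 min. HTRF read: excitation 320 or 340 nm, emission 665/620 nm.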

Experiment [6] addresses T1, Histone-lysine N-methyltransferase EHMT2 (Homo sapiens). The experiment can be described thus: (§3) Inhibition of EHMT2 (unknown origin) preincubated for 15 mins followed by SAM and biotinylated H3K9 peptide addition measured after 30 mins by TR-FRET assay.
Another experiment deals with HL-60. Description: Antiproliferative activity against human HL60 cells at 200 uM after 72 hrs by CCK8 assay relative to control. Format: functional. The following applies: HL-60, 72 h.
The test system of the next experiment is MDA-MB-231. Description: Antiproliferative activity against human MDA-MB-231 cells at 200 uM after 72 hrs by sulforhodamine B assay relative to control. Type of experiment: functional. Particulars: MDA-MB-231, 72 h.
The target in experiment [7] is T4, Histone-lysine N-methyltransferase EHMT2 (Homo sapiens, UniProt Q96KQ7).
T4 sequence (Q96KQ7 whole entry): T1 sequence (whole entry)
The description is as §3.

pIC50: −log10 of the molar value. Active and inactive are the calls of the source. No cut-off for these calls is given here.

Protein arginine N-methyltransferase 1 (Homo sapiens), sequence (Q99873 whole entry, looked up, the tested form may be a part): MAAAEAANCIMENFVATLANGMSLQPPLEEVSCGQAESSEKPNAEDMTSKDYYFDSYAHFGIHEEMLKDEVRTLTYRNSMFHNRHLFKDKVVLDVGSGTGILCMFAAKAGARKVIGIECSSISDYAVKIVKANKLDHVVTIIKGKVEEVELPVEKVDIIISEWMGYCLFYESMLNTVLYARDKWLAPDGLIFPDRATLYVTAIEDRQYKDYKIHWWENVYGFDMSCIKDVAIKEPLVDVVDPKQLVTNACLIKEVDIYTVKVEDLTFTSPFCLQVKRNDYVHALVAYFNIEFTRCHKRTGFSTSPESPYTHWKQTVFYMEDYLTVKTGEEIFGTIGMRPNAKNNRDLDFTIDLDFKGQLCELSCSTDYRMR

Regarding `Nc1ncnc2c1ncn2[C@@H]1O[C@H](C[C@@H](N)CC2CCCCC2)[C@@H](O)[C@H]1O`, the inhibition entry in [1] was “inactive”. Further, the inhibition was 43.7% in experiment [2], “Dose-dependent effect” in experiment [4], 72.7% in [5] and “Dose-dependent effect” in [6]. Also, the pIC50 in experiment [3] is 3.69.

As to `COc1cc2nc(N3CCCN(C)CC3)nc(NC3CCN(Cc4ccccc4)CC3)c2cc1OC`, the inhibition at 200 µM came out at 81.8% in the experiment with HL-60 and 87.2% in the experiment with MDA-MB-231.

In the case of `Nc1ncnc2c1ncn2[C@@H]1O[C@H](C[C@@H](N)CC2CCC2)[C@@H](O)[C@H]1O`, the inhibition result in experiment [1] is “inactive”. In addition, the inhibition in [2] was 58.9%; in [4], “Dose-dependent effect”; in experiment [5] it was 69.7%; in experiment [6], “Dose-dependent effect”. The figures for the pIC50 in experiment [3] and in [7] were 4.32 and 3.77, respectively.

As to `CCCN(CC1CCCCC1)C[C@H]1O[C@@H](n2cnc3c(N)ncnc32)[C@H](O)[C@@H]1O`, the inhibition in [2] was 19.8%; in experiment [4], “Dose-dependent effect”; in experiment [6], “Dose-dependent effect”. For the same compound, the IC50 entry in experiment [3] is given as “Not Active”. The inhibition entry in experiment [5] was “inactive”.

Consider `Nc1ncnc2c1ncn2[C@@H]1O[C@H](C[C@H](N)CC2CCC2)[C@@H](O)[C@H]1O`, for which the inhibition in experiment [2] is 44%; in experiment [4], “Dose-dependent effect”; in [5], 53.2%; in experiment [6], “Dose-dependent effect”. Also, in [3], the pIC50 is 3.94.

For the compound `CN(CC1CCCCC1)C[C@H]1O[C@@H](n2cnc3c(N)ncnc32)[C@H](O)[C@@H]1O`, the inhibition in experiment [2] was 31.9%; in [4], “Dose-dependent effect”; in [6], “Dose-dependent effect”. Further, in experiment [3], the IC50 result is “Not Active”. Besides, in [5], the inhibition entry is “inactive”.

On to `CCN(CC1CCCCC1)C[C@H]1O[C@@H](n2cnc3c(N)ncnc32)[C@H](O)[C@@H]1O`, for which the inhibition in experiment [2] is 39.1%; in experiment [4], “Dose-dependent effect”; in experiment [5], 24.1%; in experiment [6], “Dose-dependent effect”.

As to `Nc1ncnc2c1ncn2[C@@H]1O[C@H](C[C@@H](N)CCC2CCCCC2)[C@@H](O)[C@H]1O`, the inhibition in [2] is 42.7%; in experiment [4], “Dose-dependent effect”; in experiment [5] it was 40.9%; in experiment [6] it was “Dose-dependent effect”.

With `Nc1ncnc2c1ncn2[C@@H]1O[C@H](C[C@H](N)CC2CCCC2)[C@@H](O)[C@H]1O`, the inhibition in experiment [2] was 43.6%; in [4] it was “Dose-dependent effect”; in experiment [5], 12.5%; in experiment [6], “Dose-dependent effect”.

Take `Nc1ncnc2c1ncn2[C@@H]1O[C@H](C[C@@H](N)CC2CCCC2)[C@@H](O)[C@H]1O`: the inhibition result in experiment [1] was “inactive”. Also, the inhibition in experiment [2] is 55.3%; in experiment [4], “Dose-dependent effect”; in experiment [5] it was 75.7%; in experiment [6], “Dose-dependent effect”. Besides, the figures for the pIC50 in experiment [3] and in experiment [7] were 4.02 and 3.72, respectively.

Consider `Nc1ncnc2c1ncn2[C@@H]1O[C@H](C[C@H](N)CCC2CCCCC2)[C@@H](O)[C@H]1O`, for which the inhibition is 47.8% in [2], “Dose-dependent effect” in experiment [4], 46.3% in experiment [5] and “Dose-dependent effect” in experiment [6].

In the case of `Nc1ncnc2c1ncn2[C@@H]1O[C@H](C[C@H](N)CC2CCCCC2)[C@@H](O)[C@H]1O`, the inhibition result in [1] was “inactive”. In addition, the inhibition in experiment [2] is 45.3%; in experiment [4], “Dose-dependent effect”; in experiment [5], 58.1%; in experiment [6] it was “Dose-dependent effect”. Further, the pIC50 in experiment [3] was 3.84.

As to `Nc1ncnc2c1ncn2[C@@H]1O[C@H](C[C@H](N)CC2CC2)[C@@H](O)[C@H]1O`, the inhibition was 20% in [1]; 65.7% in experiment [2]; “Dose-dependent effect” in experiment [4]; 52.2% in experiment [5]; “Dose-dependent effect” in experiment [6]. This compound also had a pIC50 in [7] of 4.17.
